Assay results taken from ChEMBL document CHEMBL1137203, “Anti-AIDS agents. 60. Substituted 3'R,4'R-di-O-(-)-camphanoyl-2',2'-dimethyldihydropyrano[2,3-f]chromone (DCP) analogues as potent anti-HIV agents” (J Med Chem, 2004).
Several values for one entry are separate records, joined by “and”; a condition that tells them apart may be missing. Equal entries are not always repeated.

Legend:
[1] = system: Human immunodeficiency virus 3; assay: Inhibitory concentration against HIV IIIB replication in H9 lymphocytes; format: functional, organism-based, human immunodeficiency virus type IIIB; settings: Human immunodeficiency virus 1
[2] = system: Human immunodeficiency virus 1; assay: Effective concentration against HIV IIIB replication in H9 lymphocytes
[3] = Effective concentration against HIV-I RTMDR1 in MT-4 cells; format: functional, cell-based, human immunodeficiency virus type i; settings: mt4
Summary of the method: (§1)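 MT4 cells (6 × 10⁵ cells/mL) were infected with diluted HIV-1 RTMDR1/MT2 stock (RT mutations L74V, M41L, V106A, T215Y) at MOI 0.001 TCID₅₀/cell. Compounds were added at various concentrations in RPMI 1640 with 10% FBS, then incubated at 37 °C in humidified CO₂. Medium containing compound was replenished on day 2. p24 in day-4 supernatants was measured by ELISA.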

[4] = Therapeutic index was determined; settings: for selectivity ratio: read-out: TI
[5] = Inhibitory concentration against HIV-I RTMDR1 in MT-4 cells; format: functional, cell-based, Human immunodeficiency virus 1; settings: mt4
[6] = Effective concentration against HIV-I RTMDR1 in MT-4 cells; NS=No suppression at 10 ug/ml; format: functional, cell-based, human immunodeficiency virus type i; settings: mt4; summary of the method: as §1

Row | SMILES | IC50 [1] [µM] | EC50 [2] [µM] | EC50 [3] [µM] | TI [4] | selectivity ratio [4] | IC50 [5] [µM] | EC50 [6]
1 | CC(=O)O[C@@H]1[C@H](OC(=O)C23CCC(C)(C(=O)O2)C3(C)C)c2c(ccc3c(=O)cc(C)oc23)OC1(C)C (some centres not stated) | > 50 | 2.29 | 2.2 | 18.2 | 21.9 | > 40.2 | 
2 | Cc1cc(=O)c2ccc3c(c2o1)[C@@H](OC(=O)C12CCC(C)(C(=O)O1)C2(C)C)[C@@H](OC(=O)C(C)C)C(C)(C)O3 (some centres not stated) | 40.7 | 0.88 | 0.3 | 56.3 | 46 | 17.1 | 
3 | CC1(C)Oc2ccc3ccc(=O)oc3c2[C@@H](OC(=O)C23CCC(C)(C(=O)O2)C3(C)C)[C@H]1OC(=O)C12CCC(C)(C(=O)O1)C2(C)C (some centres not stated) | > 16.1 | 0.04 | 12.1 |  |  | > 16.1 | 
4 | CC(C)c1cc(=O)c2ccc3c(c2o1)[C@@H](OC(=O)C12CCC(C)(C(=O)O1)C2(C)C)[C@@H](OC(=O)C12CCC(C)(C(=O)O1)C2(C)C)C(C)(C)O3 (some centres not stated) | 33.4 | 0.07 | 0.14 | 483 | > 111 | > 15 | 
5 | CC(C)C(=O)O[C@@H]1[C@H](OC(=O)C23CCC(C)(C(=O)O2)C3(C)C)c2c(ccc3c(=O)cc(-c4ccccc4)oc23)OC1(C)C (some centres not stated) | > 42.5 | 1.68 |  |  | 25.3 |  | No suppression
6 | CCc1cc(=O)c2cc(C(C)(C)C)c3c(c2o1)[C@@H](OC(=O)C12CCC(C)(C(=O)O1)C2(C)C)[C@@H](OC(=O)C12CCC(C)(C(=O)O1)C2(C)C)C(C)(C)O3 (some centres not stated) | 35.4 | 1.62 | 7.36 |  |  | > 14.2 | 
7 | CC1(C)Oc2ccc3c(=O)cc(-c4ccccc4)oc3c2[C@@H](OC(=O)C23CCC(C)(C(=O)O2)C3(C)C)[C@H]1OC(=O)C12CCC(C)(C(=O)O1)C2(C)C (some centres not stated) | > 35.8 | 0.12 | 0.17 | 71 | > 277 | 12.2 | 
8 | CC(=O)O[C@@H]1[C@H](OC(=O)C23CCC(C)(C(=O)O2)C3(C)C)c2c(ccc3c(=O)cc(-c4ccccc4)oc23)OC1(C)C (some centres not stated) | > 44.6 | 2.24 | 4.46 |  |  | 6.25 | 
9 | Cc1cc(=O)c2ccc3c(c2o1)[C@@H](OC(=O)C12CCC(C)(C(=O)O1)C2(C)C)[C@@H](OC(=O)C12CCC(C)(C(=O)O1)C2(C)C)C(C)(C)O3 (some centres not stated) | 27.3 | 0.0031 | 0.19 | 8600 | 62.5 | 11.8 | 
10 | Cc1coc2c3c(ccc2c1=O)OC(C)(C)[C@H](OC(=O)C12CCC(C)(C(=O)O1)C2(C)C)[C@@H]3OC(=O)C12CCC(C)(C(=O)O1)C2(C)C (some centres not stated) | 14.7 | 0.00099 | 1.28 |  |  | 3.14 | 
11 | CC1(C)Oc2ccc3c(=O)c(-c4ccccc4)coc3c2[C@@H](OC(=O)C23CCC(C)(C(=O)O2)C3(C)C)[C@H]1OC(=O)C12CCC(C)(C(=O)O1)C2(C)C (some centres not stated) | > 35.8 | 1.54 |  |  | 23.3 |  | No suppression
12 | CCOCc1cc(=O)c2ccc3c(c2o1)[C@@H](OC(=O)C12CCC(C)(C(=O)O1)C2(C)C)[C@@H](OC(=O)C12CCC(C)(C(=O)O1)C2(C)C)C(C)(C)O3 (some centres not stated) | 15.1 | 0.1 | 0.37 | 151 | > 34 | > 12.5 | 
13 | Cc1oc2c3c(ccc2c(=O)c1C)OC(C)(C)[C@H](OC(=O)C12CCC(C)(C(=O)O1)C2(C)C)[C@@H]3OC(=O)C12CCC(C)(C(=O)O1)C2(C)C (some centres not stated) | 11.3 | 0.007 | 0.31 |  |  | 4.72 | 
14 | CCOCc1cc(=O)c2ccc3c(c2o1)[C@@H](OC(=O)C12CCC(C)(C(=O)O1)C2(C)C)[C@@H](OC(=O)C(C)C)C(C)(C)O3 (some centres not stated) | > 43.9 | 0.62 | 1.09 |  |  | > 17.5 | 
15 | CCc1cc(=O)c2ccc3c(c2o1)[C@@H](OC(=O)C12CCC(C)(C(=O)O1)C2(C)C)[C@@H](OC(=O)C(C)C)C(C)(C)O3 (some centres not stated) | > 46.3 | 0.25 | 0.28 | 182 and > 66.7 |  | > 18.5 | 
16 | Cc1cc(=O)c2ccc3c(c2o1)[C@@H](OC(=O)C12CCC(C)(C(=O)O1)C2(C)C)[C@@H](OC(=O)CC(C)C)C(C)(C)O3 (some centres not stated) | > 32.2 | 0.0057 | 0.59 |  |  | 13 | 
17 | CCCc1cc(=O)c2ccc3c(c2o1)[C@@H](OC(=O)C12CCC(C)(C(=O)O1)C2(C)C)[C@@H](OC(=O)C12CCC(C)(C(=O)O1)C2(C)C)C(C)(C)O3 (some centres not stated) | > 37.6 | 0.02 | 0.14 |  |  | 37.6 | 
18 | CC1(C)Oc2ccc3c(=O)ccoc3c2[C@@H](OC(=O)C23CCC(C)(C(=O)O2)C3(C)C)[C@H]1OC(=O)C12CCC(C)(C(=O)O1)C2(C)C (some centres not stated) | 14.2 | 0.0013 |  |  | 11100 |  | No suppression
19 | Cc1cc(=O)oc2c3c(ccc12)OC(C)(C)[C@H](OC(=O)C12CCC(C)(C(=O)O1)C2(C)C)[C@@H]3OC(=O)C12CCC(C)(C(=O)O1)C2(C)C (some centres not stated) | > 39.3 | 0.0059 | 9.43 |  |  | > 15.7 | 
20 | CCc1cc(=O)c2ccc3c(c2o1)[C@@H](OC(=O)C12CCC(C)(C(=O)O1)C2(C)C)[C@@H](OC(=O)C12CCC(C)(C(=O)O1)C2(C)C)C(C)(C)O3 (some centres not stated) | 37.2 | 0.00032 | 0.06 |  |  | 43.1 | 
21 | Cc1cn([C@H]2C[C@H](N=[N+]=[N-])[C@@H](CO)O2)c(=O)[nH]c1=O [ZIDOVUDINE] | 1870 | 0.04 | 0.1 |  |  | > 37.5 | 
